From ChEMBL document CHEMBL1125862, “(1S)-1-(aminomethyl)-2-(arylacetyl)-1,2,3,4-tetrahydroisoquinoline and heterocycle-condensed tetrahydropyridine derivatives: members of a novel class of very potent kappa opioid analgesics” (J Med Chem, 1991)

Legend:
Mus musculus [1] = test: In vivo antinociceptive activity using mouse tail flick test, subcutaneous administration; format: functional
Mus musculus [2] = test: In vivo antinociceptive activity in mouse tail flick test following p.o. administration.; format: functional
Mu-type opioid receptor = Mu-type opioid receptor (Cavia porcellus, UniProt P97266); test: Affinity for opioid receptor mu sites
[3] = target: Kappa-type opioid receptor (Cavia porcellus, UniProt P41144); test: Displacement of [3H]-BRL 52537 from opioid receptor kappa site in guinea pig
Mus musculus [4] = test: Phenyl-p-benzoquinone-induced abdominal constriction after subcutaneous administration in mouse (in vivo); format: functional, Abdomen
Outline: (§1)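 Mice given test agent subcutaneously, with 10 animals per dose, then challenged with phenyl-p-benzoquinone. Abdominal constrictions counted over an 8-min observation period. Percentage inhibition calculated as 1 − (T/C) × 100, with T the treated-group mean and C the control-group mean count.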

Mus musculus [5] = test: Concentration required for 50% inhibition of abdominal constrictions by phenyl-p-benzoquinone-induced abdominal constriction given sc in mouse.; format: functional, Abdomen; outline: as §1
[6] = Mus musculus, Tail, sc, read-out: ED50
[7] = Mus musculus, Tail, po, read-out: ED50
[8] = Mus musculus, Abdomen, sc, read-out: ED50

Chain of Mu-type opioid receptor (P97266 whole entry): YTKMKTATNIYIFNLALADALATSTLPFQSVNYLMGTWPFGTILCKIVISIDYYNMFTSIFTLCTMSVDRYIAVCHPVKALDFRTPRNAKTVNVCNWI
Chain of Kappa-type opioid receptor (P41144 whole entry): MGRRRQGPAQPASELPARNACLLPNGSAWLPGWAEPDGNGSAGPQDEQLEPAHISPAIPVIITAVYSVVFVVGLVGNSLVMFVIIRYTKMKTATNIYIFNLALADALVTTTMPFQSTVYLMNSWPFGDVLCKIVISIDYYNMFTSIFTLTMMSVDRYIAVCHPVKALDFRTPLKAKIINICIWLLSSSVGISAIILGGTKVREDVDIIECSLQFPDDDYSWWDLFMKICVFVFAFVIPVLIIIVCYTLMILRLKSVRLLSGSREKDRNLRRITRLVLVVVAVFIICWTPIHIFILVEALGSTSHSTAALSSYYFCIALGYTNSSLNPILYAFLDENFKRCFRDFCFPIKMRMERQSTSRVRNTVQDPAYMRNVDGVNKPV

Compound	ED50 (Mus musculus [1]; [6]) [µmol/kg]	ED50 (Mus musculus [2]; [7]) [µmol/kg]	Ki (Mu-type opioid receptor) [nM]	Ki [3] [nM]	other results
O=C(Cc1ccc(Cl)c(Cl)c1)N1CCc2ccccc2C1CN1CCCCCCC1 (racemic)	> 22				
CCCN(CCC)CC1c2ccccc2CCN1C(=O)Cc1ccc(Cl)c(Cl)c1 (racemic)	> 23				
O=C(Cc1ccccc1[N+](=O)[O-])N1CCc2ccccc2C1CN1CCCC1 (racemic)	> 21				
O=C(Cc1ccc(C(F)(F)F)cc1)N1CCCC[C@H]1CN1CCCC1	0.0373	3.29	2340	0.64	ED50 (Mus musculus [4]; [8]): 0.099 µmol/kg
CNCC1c2ccccc2CCN1C(=O)Cc1ccc(Cl)c(Cl)c1 (racemic)	> 28				
O=C(Cc1ccc(Cl)c(Cl)c1)N1CCc2sccc2C1CN1CCCC1 (stereo not drawn)	0.018	0.945	47.2	0.22	
O=C(Cc1ccc(Cl)c(Cl)c1)N1CCc2ccccc2C1CN1CCCCC1 (racemic)	0.359	5.16			ED50 (Mus musculus [4]; [8]): 0.101 µmol/kg
O=C(Cc1ccc(Cl)c(Cl)c1)N1c2ccccc2CCC1CN1CCCC1 (stereo not drawn)	> 20				
CN(CC1CC1)CC1c2ccccc2CCN1C(=O)Cc1ccc(Cl)c(Cl)c1 (racemic)	3.39				
C=CCN(C)CC1c2ccccc2CCN1C(=O)Cc1ccc(Cl)c(Cl)c1 (racemic)	0.521	6.88			
O=C(Cc1ccc(Cl)c(Cl)c1)N1CCc2[nH]c3ccccc3c2C1CN1CCCC1 (stereo not drawn)	> 20		> 1000	100	
O=C(Cc1ccc(Cl)c(Cl)c1)N1CCc2ccccc2C1CN1CCC1 (stereo not drawn)	23.2				
O=C(Cc1ccc(C(F)(F)F)cc1)N1CCc2ccccc2[C@H]1CN1CCCC1 (stereo in doubt; 30)		0.25	10.7	0.24	ED50 (Mus musculus [1]): 0.032 µM/kg; ED50 (Mus musculus [5]; [8]): 0.015 µmol/kg
O=C(Cc1cccc([N+](=O)[O-])c1)N1CCc2ccccc2C1CN1CCCC1 (racemic)	0.105	5.26			
O=C(Cc1ccc(Cl)c(Cl)c1)N1CCc2c([nH]c3ccccc23)C1CN1CCCC1 (stereo not drawn)	> 20		> 1000	> 100	
O=C(Cc1ccc(C(F)(F)F)cc1)N1CCc2ccccc2C1CN1CCCC1 (racemic)	0.074	0.467			ED50 (Mus musculus [5]; [8]): 0.027 µmol/kg

Compound	ED50 (Mus musculus [1]; [6]) [µmol/kg]	ED50 (Mus musculus [2]; [7]) [µmol/kg]	Ki (Mu-type opioid receptor) [nM]	Ki [3] [nM]	other results
O=C(Cc1ccc(Cl)c(Cl)c1)N1CCc2ccsc2C1CN1CCCC1 (stereo not drawn)	0.073	1.59	47	0.46	
O=C(Cc1ccc(Br)cc1)N1CCc2ccccc2C1CN1CCCC1 (racemic)	0.07				
CCO.CN(C)CC1c2ccccc2CCN1C(=O)Cc1ccc(Cl)c(Cl)c1.O=C(O)C(O)C(O)C(=O)O (single isomer, unassigned; (-))			293	0.51	ED50 (Mus musculus [2]): 2.199 µM/kg; ED50 (Mus musculus [1]): 0.075 µM/kg; ED50 (Mus musculus [5]): 0.042 µM/kg
O=C(Cc1ccc(Cl)c(Cl)c1)N1CCc2ccccc2C1CN1CCCCCC1 (stereo not drawn)	0.267				ED50 (Mus musculus [4]; [8]): 0.083 µmol/kg
O=C(Cc1ccc(Cl)c(Cl)c1)N1CCCC[C@H]1CN1CCCC1	0.135	2.49		0.31	ED50 (Mus musculus [4]; [8]): 0.056 µmol/kg
O=C(Cc1ccc(Cl)c(Cl)c1)N1Cc2ccccc2CC1CN1CCCC1 (stereo not drawn)	8.23				
O=C(Cc1ccc(C(F)(F)F)cc1)N1CCc2sccc2C1CN1CCCCC1 (stereo not drawn)	0.125	4.65	420	0.6	ED50 (Mus musculus [4]; [8]): 0.024 µmol/kg
O=C(Cc1ccc(Cl)c(Cl)c1)N1CCc2ccccc2C1CN1CCCC1 (stereo not drawn)	0.036	0.626			ED50 (Mus musculus [4]; [8]): 0.025 µmol/kg
CCN(CC)CC1c2ccccc2CCN1C(=O)Cc1ccc(Cl)c(Cl)c1 (racemic)	0.264	3.37			
O=C(Cc1ccc(Cl)c(Cl)c1)N1CCc2sccc2C1CN1CCCCC1 (stereo not drawn)	0.096	2.75	445	0.47	ED50 (Mus musculus [4]; [8]): 0.024 µmol/kg
O=C(Cc1ccc(Cl)c(Cl)c1)N1CCc2ccccc2C1CN1CCCC1.O=C(O)C(O)C(O)C(=O)O (stereo not drawn)					ED50 (Mus musculus [2]): 0.544 µM/kg; ED50 (Mus musculus [1]): 0.02 µM/kg; ED50 (Mus musculus [4]): 0.017 µM/kg
O=C(Cc1ccc(C(F)(F)F)cc1)N1CCc2ccccc2C1CN1CCCCC1 (single isomer, unassigned; (-))	0.168	3.84	231	0.62	ED50 (Mus musculus [5]; [8]): 0.06 µmol/kg
CN1CC[C@]23c4c5ccc(O)c4O[C@H]2[C@@H](O)C=C[C@H]3[C@H]1C5 [MORPHINE]		32.6			
CN(C)CC1c2ccccc2CCN1C(=O)Cc1ccc(Cl)c(Cl)c1.Cl (racemic)	0.099	2.88			ED50 (Mus musculus [5]): 0.127 µM/kg
O=C(Cc1ccc([N+](=O)[O-])cc1)N1CCc2ccccc2C1CN1CCCC1 (racemic)	0.038	0.409			
